Assay [1] addresses GABA-A receptor; anion channel (Rattus norvegicus) (UniProt O09028+P15431+P18506+P18508+P19969+P20236+P23574+P23576+P28471+P28473+P30191+P62813+P63079+P63138+Q91ZM7+Q9ES14). The assay is described as follows: Binding affinity by displacement of [3H]flumazenil from rat cortex homogenates; Not active. It counts as functional. Summed up:
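Displacement of [3H]flumazenil from rat cortex homogenates. […] Values are averages (±SD); some analogues were run once as a single set of triplicates. NA means an IC50 was not achieved at the highest dose tested.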
On the technique in general: In a radioligand displacement assay an active substance lowers the binding of a labelled ligand.

Assay [2] addresses T1, Gamma-aminobutyric acid receptor subunit alpha-2 (Homo sapiens, UniProt P47869).
T1 sequence (P47869 whole entry): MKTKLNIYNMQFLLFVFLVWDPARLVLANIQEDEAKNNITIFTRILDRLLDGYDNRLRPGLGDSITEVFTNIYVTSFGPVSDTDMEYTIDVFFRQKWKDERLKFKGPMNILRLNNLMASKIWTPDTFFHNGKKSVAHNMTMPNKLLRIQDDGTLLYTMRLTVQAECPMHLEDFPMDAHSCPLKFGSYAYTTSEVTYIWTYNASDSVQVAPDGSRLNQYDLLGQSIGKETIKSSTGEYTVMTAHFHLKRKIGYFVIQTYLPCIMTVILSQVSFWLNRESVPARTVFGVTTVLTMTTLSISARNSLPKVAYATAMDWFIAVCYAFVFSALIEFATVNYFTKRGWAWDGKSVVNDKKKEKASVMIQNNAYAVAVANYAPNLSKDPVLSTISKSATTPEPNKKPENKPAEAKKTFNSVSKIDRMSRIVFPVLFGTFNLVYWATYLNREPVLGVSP
Put plainly: Effective concentration against gamma-aminobutyric acid (GABA) A receptor, alpha 2. Set-up: species or system Xenopus laevis. Summed up:
(§1)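 Xenopus laevis oocytes were injected with human cRNA for the α, β and γ subunits needed to express each receptor subtype (α1, α2, α3 or α5). Electrophysiological recording was used to read potentiation, and the effective concentration and maximal percent potentiation were derived from it.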

Assay [3] concerns the target GABA-A receptor; anion channel. Put plainly: Binding affinity was determined by displacement of [3H]flumazenil from rat cortex homogenates. It counts as functional. Summed up:
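Displacement of [3H]flumazenil from rat cortex homogenates. Values are averages (±SD); some analogues were run once as a single set of triplicates. NA means an IC50 was not achieved at the highest dose tested.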

For assay [4], the target named is T2, Gamma-aminobutyric acid receptor subunit alpha-3 (Homo sapiens) (UniProt P34903).
T2 sequence (whole entry): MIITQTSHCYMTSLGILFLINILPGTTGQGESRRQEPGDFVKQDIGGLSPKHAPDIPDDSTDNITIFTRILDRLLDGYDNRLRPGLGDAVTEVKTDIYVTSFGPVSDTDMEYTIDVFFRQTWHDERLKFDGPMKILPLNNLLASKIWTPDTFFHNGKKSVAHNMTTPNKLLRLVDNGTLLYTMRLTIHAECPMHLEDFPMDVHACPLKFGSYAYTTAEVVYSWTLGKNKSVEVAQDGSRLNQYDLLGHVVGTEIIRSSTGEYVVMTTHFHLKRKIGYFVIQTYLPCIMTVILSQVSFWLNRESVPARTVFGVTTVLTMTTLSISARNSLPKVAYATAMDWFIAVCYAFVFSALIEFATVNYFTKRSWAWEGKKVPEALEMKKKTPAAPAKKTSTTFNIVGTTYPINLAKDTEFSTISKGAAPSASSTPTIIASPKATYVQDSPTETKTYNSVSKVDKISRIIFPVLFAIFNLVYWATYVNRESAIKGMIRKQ
The assay is described as follows: Maximum percent potentiation against gamma-aminobutyric acid (GABA) A receptor, alpha 3. To be noted: Xenopus laevis. Summed up:
as §1

The target of assay [5] is T3, Gamma-aminobutyric acid receptor subunit alpha-5 (Homo sapiens) (UniProt P31644).
T3 sequence (whole entry): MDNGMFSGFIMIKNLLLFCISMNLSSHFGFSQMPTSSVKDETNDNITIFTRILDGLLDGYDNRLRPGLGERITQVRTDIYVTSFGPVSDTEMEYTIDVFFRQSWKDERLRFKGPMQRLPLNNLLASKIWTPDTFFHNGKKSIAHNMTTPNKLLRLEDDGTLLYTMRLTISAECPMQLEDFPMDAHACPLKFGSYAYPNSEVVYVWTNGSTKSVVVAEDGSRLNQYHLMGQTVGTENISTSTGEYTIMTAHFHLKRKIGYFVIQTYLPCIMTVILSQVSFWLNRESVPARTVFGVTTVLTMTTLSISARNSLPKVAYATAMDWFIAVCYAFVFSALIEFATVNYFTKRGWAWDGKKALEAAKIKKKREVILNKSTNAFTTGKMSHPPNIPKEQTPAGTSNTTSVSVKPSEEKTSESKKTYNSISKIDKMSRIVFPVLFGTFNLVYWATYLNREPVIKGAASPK
The assay is described as follows: Maximum percent potentiation against gamma-aminobutyric acid (GABA) A receptor, alpha 5. The note with it: Xenopus laevis. Summed up: as §1

The target in assay [6] is T4, Gamma-aminobutyric acid receptor subunit alpha-3 (Homo sapiens, UniProt P34903).
T4 sequence (P34903 whole entry): T2 sequence (whole entry)
Put plainly: Effective concentration against gamma-aminobutyric acid (GABA) A receptor, alpha 3. Also noted: species or system Xenopus laevis. Summed up:
as §1

Assay [7] concerns the target T5, Gamma-aminobutyric acid receptor subunit alpha-1 (Homo sapiens) (UniProt P14867).
T5 sequence (whole entry): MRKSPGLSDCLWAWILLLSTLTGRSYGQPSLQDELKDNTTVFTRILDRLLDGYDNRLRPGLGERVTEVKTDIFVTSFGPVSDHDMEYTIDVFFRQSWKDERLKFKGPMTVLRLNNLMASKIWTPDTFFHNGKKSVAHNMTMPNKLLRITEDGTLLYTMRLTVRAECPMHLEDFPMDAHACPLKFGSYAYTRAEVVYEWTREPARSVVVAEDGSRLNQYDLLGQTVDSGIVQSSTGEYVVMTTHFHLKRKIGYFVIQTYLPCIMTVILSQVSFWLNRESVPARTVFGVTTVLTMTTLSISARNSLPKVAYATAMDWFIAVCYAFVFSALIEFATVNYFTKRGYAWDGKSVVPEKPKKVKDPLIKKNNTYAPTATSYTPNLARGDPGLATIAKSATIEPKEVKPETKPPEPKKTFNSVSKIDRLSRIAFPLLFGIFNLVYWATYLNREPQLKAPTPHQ
Put plainly: Maximum percent potentiation against gamma-aminobutyric acid (GABA) A receptor, alpha 1. The note with it: Xenopus laevis. A digest of the protocol:
as §1

Assay [8] has as its target T6, Gamma-aminobutyric acid receptor subunit alpha-2 (Homo sapiens) (UniProt P47869).
T6 sequence (whole entry): T1 sequence (P47869 whole entry)
The assay is described as follows: Maximum percent potentiation against gamma-aminobutyric acid (GABA) A receptor, alpha 2. The note with it: Xenopus laevis. Summed up:
as §1

The species entered for the next assay is Rattus norvegicus. Put plainly: Rat behavioral spontaneous Locomotor Activity; Not significant. It counts as functional, organism-based. A digest of the protocol: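 Male Sprague-Dawley rats received the test drug iv in 50% aqueous PEG-400, which also served as the control vehicle. They were then placed in an automated activity monitor, and movement time, total distance and vertical activity were recorded over 15 min. Each drug was compared against vehicle, and NS marks a difference that was not significant.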

For assay [9], the target named is T7, Gamma-aminobutyric acid receptor subunit alpha-1 (Homo sapiens, UniProt P14867).
T7 sequence (P14867 whole entry): T5 sequence (whole entry)
Put plainly: Effective concentration against gamma-aminobutyric acid (GABA) A receptor, alpha 1. Set-up: species or system Xenopus laevis. A digest of the protocol: as §1

Activity calls are given as the source filed them. The calls are words filed in the database; no cut-off is given here.

As for `CCCCCC(=O)N1CCc2nc(O)n3cc(-c4ccccc4F)nc3c2C1`, the NA entry in assay [1] was “inactive”.
Broadly, the EC50 is the concentration at which the effect is half-maximal. Read a low EC50 as higher potency in that assay. The term Ki denotes a dissociation constant, usually derived from enzyme kinetics or from competition with a known ligand. Consider `Oc1nc2c(c3nc(-c4ccccc4F)cn13)CN(Cc1ccncc1)CC2`, for which the figures for the EC50 in assay [2], in [6] and in assay [9] were 99 nM, 33 nM and 53 nM, respectively. Further, in assay [3], the Ki was found to be 0.9 nM. In addition, the Activity in [4] amounted to 58%; in assay [5], 0%; in assay [7], 17%; in assay [8], 42%. In addition, the NS entry in the assay filed under Rattus norvegicus is “inactive”.

These data come from ChEMBL document CHEMBL1135642, “Synthesis and biological evaluation of 7,8,9,10-tetrahydroimidazo[1,2-c]pyrido[3,4-e]pyrimdin-5(6H)-ones as functionally selective ligands of the benzodiazepine receptor site on the GABA(A) receptor” (J Med Chem, 2002).
